Results reported in ChEMBL document CHEMBL5058577, “EUbOPEN Chemogenomics Library 2 (Multiplex)” (2022).

Test system: Fibroblast
Assay: Multiplex assay against human fibroblast
Format: toxicity, cell-based
How it was run: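 On a CQ1 microscope at 37°C and 5% CO2, live cells were imaged after compound addition. They had been stained at seeding with Hoechst33342, BioTracker Green Microtubule Cytoskeleton Dye, MitoTracker Red and Annexin V Alexa Fluor 680. CellPathfinder machine-learning gating assigned cells to Hoechst high-intensity objects or normal cells, normal cells to healthy, pyknosed or fragmented nuclei, and pyknosed cells to mitotic or apoptotic. Tubulin, mitochondrial-mass and membrane-permeability phenotypes are per cents of healthy-nucleus cells.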

[1] = 12 h, 1 µM, compound concentration 1 uM, replicate 1
[2] = 12 h, 1 µM, compound concentration 1 uM, replicate 2
[3] = 12 h, 10 µM, compound concentration 10 uM, replicate 1
[4] = 12 h, 10 µM, compound concentration 10 uM, replicate 2
[5] = 24 h, 1 µM, compound concentration 1 uM, replicate 1
[6] = 24 h, 1 µM, compound concentration 1 uM, replicate 2
[7] = 24 h, 10 µM, compound concentration 10 uM, replicate 1
[8] = 24 h, 10 µM, compound concentration 10 uM, replicate 2
[9] = 48 h, 1 µM, compound concentration 1 uM, replicate 1
[10] = 48 h, 1 µM, compound concentration 1 uM, replicate 2
[11] = 48 h, 10 µM, compound concentration 10 uM, replicate 1
[12] = 48 h, 10 µM, compound concentration 10 uM, replicate 2

## COc1cc(C(=O)N(CCCc2ccccc2)Cc2ccc(CC(=O)O)cc2)cc(OC)c1C
[1]
  Population Apoptotic (%): 63%
  Population Fragmented Nuclei (%): 14%
  Population Healthy Nuclei (%): 73%
  Population Hoechst High Intensity Objects (%): 2%
  Population Membrane Permeable-Phenotype (%): 0%
  Population Mitochondria Different-Phenotype (%): 0%
  Population Mitotic Cells (%): 36%
  Population Normal (%): 97%
  Population Pyknosed Nuclei (%): 12%
  Population Tubulin-Different-Phenotype (%): 15%
  Total Cell Count: 160
[2]
  Population Apoptotic (%): 42%
  Population Fragmented Nuclei (%): 37%
  Population Healthy Nuclei (%): 45%
  Population Hoechst High Intensity Objects (%): 4%
  Population Membrane Permeable-Phenotype (%): 11%
  Population Mitochondria Different-Phenotype (%): 5%
  Population Mitotic Cells (%): 57%
  Population Normal (%): 95%
  Population Pyknosed Nuclei (%): 16%
  Population Tubulin-Different-Phenotype (%): 36%
  Total Cell Count: 176
[3]
  Population Apoptotic (%): 41%
  Population Fragmented Nuclei (%): 16%
  Population Healthy Nuclei (%): 70%
  Population Hoechst High Intensity Objects (%): 2%
  Population Membrane Permeable-Phenotype (%): 0%
  Population Mitochondria Different-Phenotype (%): 5%
  Population Mitotic Cells (%): 58%
  Population Normal (%): 97%
  Population Pyknosed Nuclei (%): 12%
  Population Tubulin-Different-Phenotype (%): 28%
  Total Cell Count: 197
[4]
  Population Apoptotic (%): 45%
  Population Fragmented Nuclei (%): 25%
  Population Healthy Nuclei (%): 61%
  Population Hoechst High Intensity Objects (%): 4%
  Population Membrane Permeable-Phenotype (%): 7%
  Population Mitochondria Different-Phenotype (%): 4%
  Population Mitotic Cells (%): 54%
  Population Normal (%): 95%
  Population Pyknosed Nuclei (%): 13%
  Population Tubulin-Different-Phenotype (%): 47%
  Total Cell Count: 181
[5]
  Population Apoptotic (%): 68%
  Population Fragmented Nuclei (%): 11%
  Population Healthy Nuclei (%): 77%
  Population Hoechst High Intensity Objects (%): 1%
  Population Membrane Permeable-Phenotype (%): 0%
  Population Mitochondria Different-Phenotype (%): 0%
  Population Mitotic Cells (%): 31%
  Population Normal (%): 98%
  Population Pyknosed Nuclei (%): 10%
  Population Tubulin-Different-Phenotype (%): 13%
  Total Cell Count: 156
[6]
  Population Apoptotic (%): 52%
  Population Fragmented Nuclei (%): 44%
  Population Healthy Nuclei (%): 41%
  Population Hoechst High Intensity Objects (%): 4%
  Population Membrane Permeable-Phenotype (%): 1%
  Population Mitochondria Different-Phenotype (%): 6%
  Population Mitotic Cells (%): 48%
  Population Normal (%): 95%
  Population Pyknosed Nuclei (%): 13%
  Population Tubulin-Different-Phenotype (%): 28%
  Total Cell Count: 189
[7]
  Population Apoptotic (%): 55%
  Population Fragmented Nuclei (%): 12%
  Population Healthy Nuclei (%): 76%
  Population Hoechst High Intensity Objects (%): 1%
  Population Membrane Permeable-Phenotype (%): 1%
  Population Mitochondria Different-Phenotype (%): 6%
  Population Mitotic Cells (%): 45%
  Population Normal (%): 98%
  Population Pyknosed Nuclei (%): 10%
  Population Tubulin-Different-Phenotype (%): 25%
  Total Cell Count: 192
[8]
  Population Apoptotic (%): 40%
  Population Fragmented Nuclei (%): 25%
  Population Healthy Nuclei (%): 61%
  Population Hoechst High Intensity Objects (%): 4%
  Population Membrane Permeable-Phenotype (%): 5%
  Population Mitochondria Different-Phenotype (%): 0%
  Population Mitotic Cells (%): 59%
  Population Normal (%): 96%
  Population Pyknosed Nuclei (%): 13%
  Population Tubulin-Different-Phenotype (%): 41%
  Total Cell Count: 175
[9]
  Population Apoptotic (%): 90%
  Population Fragmented Nuclei (%): 21%
  Population Healthy Nuclei (%): 72%
  Population Hoechst High Intensity Objects (%): 1%
  Population Membrane Permeable-Phenotype (%): 0%
  Population Mitochondria Different-Phenotype (%): 0%
  Population Mitotic Cells (%): 10%
  Population Normal (%): 98%
  Population Pyknosed Nuclei (%): 6%
  Population Tubulin-Different-Phenotype (%): 17%
  Total Cell Count: 168
[10]
  Population Apoptotic (%): 52%
  Population Fragmented Nuclei (%): 50%
  Population Healthy Nuclei (%): 41%
  Population Hoechst High Intensity Objects (%): 2%
  Population Membrane Permeable-Phenotype (%): 3%
  Population Mitochondria Different-Phenotype (%): 9%
  Population Mitotic Cells (%): 47%
  Population Normal (%): 97%
  Population Pyknosed Nuclei (%): 8%
  Population Tubulin-Different-Phenotype (%): 40%
  Total Cell Count: 211
[11]
  Population Apoptotic (%): 77%
  Population Fragmented Nuclei (%): 25%
  Population Healthy Nuclei (%): 65%
  Population Hoechst High Intensity Objects (%): 2%
  Population Membrane Permeable-Phenotype (%): 1%
  Population Mitochondria Different-Phenotype (%): 5%
  Population Mitotic Cells (%): 22%
  Population Normal (%): 97%
  Population Pyknosed Nuclei (%): 9%
  Population Tubulin-Different-Phenotype (%): 32%
  Total Cell Count: 195
[12]
  Population Apoptotic (%): 58%
  Population Fragmented Nuclei (%): 38%
  Population Healthy Nuclei (%): 54%
  Population Hoechst High Intensity Objects (%): 5%
  Population Membrane Permeable-Phenotype (%): 5%
  Population Mitochondria Different-Phenotype (%): 3%
  Population Mitotic Cells (%): 41%
  Population Normal (%): 94%
  Population Pyknosed Nuclei (%): 6%
  Population Tubulin-Different-Phenotype (%): 46%
  Total Cell Count: 187
